From ChEMBL document CHEMBL3632558, “Synthesis, antimycobacterial and antibacterial activity of l-[(1R,2S)-2-fluorocyclopropyl]naphthyridone derivatives containing an oxime-functionalized pyrrolidine moiety” (2015)
≈ marks a conversion by molar mass, not a printed value.

How the values were obtained:
Type in all cases: functional
Staphylococcus aureus [1] = assay: Antibacterial activity against Staphylococcus aureus CMCC 26003 after 18 to 24 hrs
Outline: (§1)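 MIC by standard NCCLS reference procedure (M100-S11); lowest concentration of compound inhibiting visible bacterial growth after incubation at 35 °C for 18–24 h, read as complete inhibition of growth. Ciprofloxacin, levofloxacin and moxifloxacin run alongside as reference agents.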

[2] = tested on: Staphylococcus epidermidis; assay: Antibacterial activity against methicillin-resistant Staphylococcus epidermidis 14-39 after 18 to 24 hrs
[3] = tested on: Staphylococcus epidermidis; assay: Antibacterial activity against methicillin-sensitive Staphylococcus epidermidis 14-2 after 18 to 24 hrs; outline: as §1
Staphylococcus aureus [4] = assay: Antibacterial activity against methicillin-resistant Staphylococcus aureus 14-5 after 18 to 24 hrs
Pseudomonas aeruginosa [5] = assay: Antibacterial activity against Pseudomonas aeruginosa 14-16 after 18 to 24 hrs; outline: as §1
Staphylococcus aureus [6] = assay: Antibacterial activity against methicillin-resistant Staphylococcus aureus 14-4 after 18 to 24 hrs
Staphylococcus aureus [7] = assay: Antibacterial activity against methicillin-sensitive Staphylococcus aureus 14-4 after 18 to 24 hrs; outline: as §1
Klebsiella pneumoniae [8] = assay: Antibacterial activity against Klebsiella pneumoniae 14-2 after 18 to 24 hrs; outline: as §1
Escherichia coli [9] = assay: Antibacterial activity against Escherichia coli 14-1 after 18 to 24 hrs; outline: as §1
Enterococcus faecium [10] = assay: Antibacterial activity against Enterococcus faecium 14-2 after 18 to 24 hrs; outline: as §1
[11] = tested on: Staphylococcus epidermidis; assay: Antibacterial activity against methicillin-resistant Staphylococcus epidermidis 14-37 after 18 to 24 hrs
Klebsiella pneumoniae [12] = assay: Antibacterial activity against ESBL-positive Klebsiella pneumoniae 14-18 after 18 to 24 hrs; outline: as §1
Enterococcus faecium [13] = assay: Antibacterial activity against Enterococcus faecium 14-5 after 18 to 24 hrs; outline: as §1
Klebsiella pneumoniae [14] = assay: Antibacterial activity against Klebsiella pneumoniae 14-3 after 18 to 24 hrs; outline: as §1
Escherichia coli [15] = assay: Antibacterial activity against Escherichia coli 14-2 after 18 to 24 hrs; outline: as §1
Enterococcus faecalis [16] = assay: Antibacterial activity against Enterococcus faecalis 14-2 after 18 to 24 hrs; outline: as §1
[17] = tested on: Staphylococcus epidermidis; assay: Antibacterial activity against methicillin-resistant Staphylococcus epidermidis 14-22 after 18 to 24 hrs
Streptococcus pneumoniae = assay: Antibacterial activity against Streptococcus pneumoniae ATCC 19615 after 18 to 24 hrs; outline: as §1
Pseudomonas aeruginosa [18] = assay: Antibacterial activity against Pseudomonas aeruginosa 14-19 after 18 to 24 hrs; outline: as §1
Escherichia coli [19] = assay: Antibacterial activity against ESBL-positive Escherichia coli 14-1 after 18 to 24 hrs; outline: as §1
[20] = tested on: Staphylococcus epidermidis; assay: Antibacterial activity against methicillin-resistant Staphylococcus epidermidis 14-21 after 18 to 24 hrs
Escherichia coli [21] = assay: Antibacterial activity against ESBL-positive Escherichia coli 14-2 after 18 to 24 hrs; outline: as §1
Pseudomonas aeruginosa [22] = assay: Antibacterial activity against Pseudomonas aeruginosa ATCC 27853 after 18 to 24 hrs; outline: as §1
Klebsiella pneumoniae [23] = assay: Antibacterial activity against ESBL-positive Klebsiella pneumoniae 14-17 after 18 to 24 hrs; outline: as §1
Pseudomonas aeruginosa [24] = assay: Antibacterial activity against Pseudomonas aeruginosa 14-15 after 18 to 24 hrs; outline: as §1
Enterococcus faecalis [25] = assay: Antibacterial activity against Enterococcus faecalis 14-1 after 18 to 24 hrs; outline: as §1
Escherichia coli [26] = assay: Antibacterial activity against Escherichia coli ATCC 25922 after 18 to 24 hrs; outline: as §1
Enterococcus faecium [27] = assay: Antibacterial activity against Enterococcus faecium 14-6 after 18 to 24 hrs; outline: as §1
Staphylococcus aureus [28] = assay: Antibacterial activity against methicillin-sensitive Staphylococcus aureus 14-1 after 18 to 24 hrs; outline: as §1
[29] = tested on: Mycobacterium tuberculosis; assay: Antimycobacterial activity against Mycobacterium tuberculosis H37Rv ATCC 27294 by alamar blue assay
Outline: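 Microplate Alamar Blue Assay; MIC is the lowest concentration giving ≥90% reduction in fluorescence relative to the mean of replicate bacterium-only controls. MDR strain 6133 is resistant to isoniazid and rifampicin.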

Pseudomonas aeruginosa [30] = assay: Antibacterial activity against Pseudomonas aeruginosa 14-9 after 18 to 24 hrs; outline: as §1
Staphylococcus aureus [31] = assay: Antibacterial activity against methicillin-sensitive Staphylococcus aureus 14-3 after 18 to 24 hrs; outline: as §1
Klebsiella pneumoniae [32] = assay: Antibacterial activity against ESBL-positive Klebsiella pneumoniae 14-19 after 18 to 24 hrs; outline: as §1
Klebsiella pneumoniae [33] = assay: Antibacterial activity against Klebsiella pneumoniae 14-4 after 18 to 24 hrs; outline: as §1
Klebsiella pneumoniae [34] = assay: Antibacterial activity against Klebsiella pneumoniae 14-1 after 18 to 24 hrs; outline: as §1
Pseudomonas aeruginosa [35] = assay: Antibacterial activity against Pseudomonas aeruginosa 14-14 after 18 to 24 hrs; outline: as §1
Enterococcus faecium [36] = assay: Antibacterial activity against Enterococcus faecium 14-1 after 18 to 24 hrs; outline: as §1
Staphylococcus aureus [37] = assay: Antibacterial activity against methicillin-sensitive Staphylococcus aureus 14-2 after 18 to 24 hrs; outline: as §1

Structure (SMILES) | MIC (Staphylococcus aureus [1]) [µg/mL] | MIC [2] [µg/mL] | MIC [3] [µg/mL] | MIC (Staphylococcus aureus [4]) [µg/mL] | MIC (Pseudomonas aeruginosa [5]) [µg/mL] | MIC (Staphylococcus aureus [6]) [µg/mL] | MIC (Staphylococcus aureus [7]) [µg/mL] | MIC (Klebsiella pneumoniae [8]) [µg/mL] | MIC (Escherichia coli [9]) [µg/mL] | MIC (Enterococcus faecium [10]) [µg/mL] | MIC [11] [µg/mL] | MIC (Klebsiella pneumoniae [12]) [µg/mL] | MIC (Enterococcus faecium [13]) [µg/mL] | MIC (Klebsiella pneumoniae [14]) [µg/mL] | MIC (Escherichia coli [15]) [µg/mL] | MIC (Enterococcus faecalis [16]) [µg/mL] | MIC [17] [µg/mL] | MIC (Streptococcus pneumoniae) [µg/mL] | MIC (Pseudomonas aeruginosa [18]) [µg/mL] | MIC (Escherichia coli [19]) [µg/mL] | further results
COc1cc(CO/N=C2\CN(c3nc4c(cc3F)c(=O)c(C(=O)O)cn4[C@@H]3C[C@@H]3F)CC2CN)cc(OC)c1 (stereo partly specified) | < 0.008 | 16 (≈ 29.4 µM) | 16 (≈ 29.4 µM) | 8 (≈ 14.7 µM) | 32 (≈ 58.9 µM) | 16 (≈ 29.4 µM) | 0.015 (≈ 0.0276 µM) | > 128 | > 128 | 4 (≈ 7.36 µM) | 16 (≈ 29.4 µM) | 16 (≈ 29.4 µM) | 8 (≈ 14.7 µM) | 64 (≈ 118 µM) | > 128 | 1 (≈ 1.84 µM) | 4 (≈ 7.36 µM) | 0.06 (≈ 0.11 µM) | 16 (≈ 29.4 µM) | 4 (≈ 7.36 µM) | MIC [20]: 4 µg/mL (≈ 7.36 µM); MIC (Escherichia coli [21]): > 128 µg/mL; MIC (Pseudomonas aeruginosa [22]): 8 µg/mL (≈ 14.7 µM); MIC (Klebsiella pneumoniae [23]): 16 µg/mL (≈ 29.4 µM); MIC (Pseudomonas aeruginosa [24]): 32 µg/mL (≈ 58.9 µM); MIC (Enterococcus faecalis [25]): 16 µg/mL (≈ 29.4 µM); MIC (Escherichia coli [26]): 2 µg/mL (≈ 3.68 µM); MIC (Enterococcus faecium [27]): 16 µg/mL (≈ 29.4 µM); MIC (Staphylococcus aureus [28]): 4 µg/mL (≈ 7.36 µM); MIC90 [29]: 0.375 µg/mL (≈ 0.69 µM); MIC (Pseudomonas aeruginosa [30]): 32 µg/mL (≈ 58.9 µM); MIC (Staphylococcus aureus [31]): 0.015 µg/mL (≈ 0.0276 µM); MIC (Klebsiella pneumoniae [32]): 128 µg/mL (≈ 235 µM); MIC (Klebsiella pneumoniae [33]): > 128 µg/mL; MIC (Klebsiella pneumoniae [34]): 128 µg/mL (≈ 235 µM); MIC (Pseudomonas aeruginosa [35]): 32 µg/mL (≈ 58.9 µM); MIC (Enterococcus faecium [36]): 2 µg/mL (≈ 3.68 µM); MIC (Staphylococcus aureus [37]): < 0.008 µg/mL
NCC1CN(c2nc3c(cc2F)c(=O)c(C(=O)O)cn3[C@@H]2C[C@@H]2F)C/C1=N\OCc1ccc2c(c1)OCO2 (stereo partly specified) | < 0.008 | 8 (≈ 15.2 µM) | 32 (≈ 60.7 µM) | 8 (≈ 15.2 µM) | 8 (≈ 15.2 µM) | 16 (≈ 30.3 µM) | < 0.008 | 128 (≈ 243 µM) | 32 (≈ 60.7 µM) | 1 (≈ 1.9 µM) | 6 (≈ 11.4 µM) | 4 (≈ 7.58 µM) | 8 (≈ 15.2 µM) | 128 (≈ 243 µM) | 32 (≈ 60.7 µM) | < 0.008 | 4 (≈ 7.58 µM) | 0.03 (≈ 0.0569 µM) | 8 (≈ 15.2 µM) | 8 (≈ 15.2 µM) | MIC [20]: 4 µg/mL (≈ 7.58 µM); MIC (Escherichia coli [21]): 64 µg/mL (≈ 121 µM); MIC (Pseudomonas aeruginosa [22]): 8 µg/mL (≈ 15.2 µM); MIC (Klebsiella pneumoniae [23]): 8 µg/mL (≈ 15.2 µM); MIC (Pseudomonas aeruginosa [24]): 8 µg/mL (≈ 15.2 µM); MIC (Enterococcus faecalis [25]): 16 µg/mL (≈ 30.3 µM); MIC (Escherichia coli [26]): < 0.008 µg/mL; MIC (Enterococcus faecium [27]): 4 µg/mL (≈ 7.58 µM); MIC (Staphylococcus aureus [28]): 4 µg/mL (≈ 7.58 µM); MIC90 [29]: < 0.25 µg/mL; MIC (Pseudomonas aeruginosa [30]): 8 µg/mL (≈ 15.2 µM); MIC (Staphylococcus aureus [31]): 8 µg/mL (≈ 15.2 µM); MIC (Klebsiella pneumoniae [32]): 128 µg/mL (≈ 243 µM); MIC (Klebsiella pneumoniae [33]): 128 µg/mL (≈ 243 µM); MIC (Klebsiella pneumoniae [34]): 128 µg/mL (≈ 243 µM); MIC (Pseudomonas aeruginosa [35]): 8 µg/mL (≈ 15.2 µM); MIC (Enterococcus faecium [36]): 1 µg/mL (≈ 1.9 µM); MIC (Staphylococcus aureus [37]): < 0.008 µg/mL
